Measured values reported in ChEMBL document CHEMBL1138555, “N-acylated and N,N'-diacylated imidazolidine-2-thione derivatives and N,N'-diacylated tetrahydropyrimidine-2(1H)-thione analogues: synthesis and antiproliferative activity” (Eur J Med Chem, 2009).

Key:
T47D = test: Growth inhibition of human T47D cells after 48 hrs by sulforhodamine B assay; type: functional
Procedure, shortened: (§1)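 NCI in vitro panel screen. Compounds tested at five 10-fold dilutions, 10^-4 to 10^-8 M. Cells in 96-well plates were exposed for the last 48 h of a 72 h incubation. Viability/growth was read by sulforhodamine B protein assay. GI50 is the concentration giving 50% growth inhibition. Values beyond the tested range are reported as greater or less than the maximum or minimum concentration.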

SK-OV-3 = test: Growth inhibition of human SKOV3 cells after 48 hrs by sulforhodamine B assay; type: functional; settings: SK-OV-3, 48 h
Procedure, shortened: (§2)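 NCI screen panel. Five 10-fold concentrations from 10^-4 to 10^-8 M. Exposure for the last 48 h of a 72 h incubation. Growth estimated by sulforhodamine B protein assay. GI50 is the concentration giving 50% growth inhibition. Where that level was not reached or was exceeded, the value is given as above or below the highest or lowest concentration tested.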

EKVX = test: Growth inhibition of human EKVX cells after 48 hrs by sulforhodamine B assay; type: functional; procedure, shortened: as §2
OVCAR-8 = test: Growth inhibition of human OVCAR8 cells after 48 hrs by sulforhodamine B assay; type: functional; settings: OVCAR-8, 48 h; procedure, shortened: as §2
OVCAR-3 = test: Growth inhibition of human OVCAR-3 cells after 48 hrs by sulforhodamine B assay; type: functional; settings: OVCAR-3, 48 h; procedure, shortened: as §2
U-251 = test: Growth inhibition of human U251 cells after 48 hrs by sulforhodamine B assay; type: functional; settings: U-251, 48 h; procedure, shortened: as §1
HOP-92 = test: Growth inhibition of human HOP92 cells after 48 hrs by sulforhodamine B assay; type: functional; settings: HOP-92, 48 h; procedure, shortened: as §2
UACC-257 = test: Growth inhibition of human UACC257 cells after 48 hrs by sulforhodamine B assay; type: functional; settings: UACC-257, 48 h; procedure, shortened: as §1
CAKI-1 = test: Growth inhibition of human Caki1 cells after 48 hrs by sulforhodamine B assay; type: functional; settings: CAKI-1, 48 h; procedure, shortened: as §2
BT-549 = test: Growth inhibition of human BT549 cells after 48 hrs by sulforhodamine B assay; type: functional; settings: BT-549, 48 h; procedure, shortened: as §2
SF-295 = test: Growth inhibition of human SF295 cells after 48 hrs by sulforhodamine B assay; type: functional; settings: SF-295, 48 h; procedure, shortened: as §2
A549 = test: Growth inhibition of human A549 cells after 48 hrs by sulforhodamine B assay; type: functional; settings: A549, 48 h; procedure, shortened: as §2
HOP-62 = test: Growth inhibition of human HOP62 cells after 48 hrs by sulforhodamine B assay; type: functional; settings: HOP-62, 48 h; procedure, shortened: as §2
MDA-MB-435 = test: Growth inhibition of human MDA-MB-435 cells after 48 hrs by sulforhodamine B assay; type: functional; settings: MDA-MB-435, 48 h; procedure, shortened: as §2
KM12 = test: Growth inhibition of human KM12 cells after 48 hrs by sulforhodamine B assay; type: functional; settings: KM12, 48 h; procedure, shortened: as §2
MT4 = test: Antiproliferative activity against human MT4 cells assessed as reduction of growth by MTT assay; type: functional, cell-based
Procedure, shortened: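 MT-4 lymphoblastoid T cells (ATCC) in RPMI 1640 with 10% FCS, penicillin/streptomycin, checked for mycoplasma. 1 × 10⁴ mock-infected cells per well with serial dilutions from a 100 mM DMSO stock. Incubated 4 days at 37 °C, viable cells counted by MTT. IC50 versus untreated controls by linear regression. Mean of three separate experiments.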

TK-10 = test: Growth inhibition of human TK10 cells after 48 hrs by sulforhodamine B assay; type: functional; settings: TK-10, 48 h; procedure, shortened: as §1
786-0 = test: Growth inhibition of human 786-0 cells after 48 hrs by sulforhodamine B assay; type: functional; settings: 786-0, 48 h; procedure, shortened: as §2
M14 = test: Growth inhibition of human M14 cells after 48 hrs by sulforhodamine B assay; type: functional; settings: M14, 48 h; procedure, shortened: as §2
RXF 393 = test: Growth inhibition of human RXF393 cells after 48 hrs by sulforhodamine B assay; type: functional; settings: RXF 393, 48 h; procedure, shortened: as §2
HCT-15 = test: Growth inhibition of human HCT15 cells after 48 hrs by sulforhodamine B assay; type: functional; settings: HCT-15, 48 h; procedure, shortened: as §2
NCI-H460 = test: Growth inhibition of human NCI-H460 cells after 48 hrs by sulforhodamine B assay; type: functional; settings: NCI-H460, 48 h; procedure, shortened: as §2
SR = test: Growth inhibition of human SR cells after 48 hrs by sulforhodamine B assay; type: functional; procedure, shortened: as §1
SK-MEL-2 = test: Growth inhibition of human SK-MEL-2 cells after 48 hrs by sulforhodamine B assay; type: functional; settings: SK-MEL-2, 48 h; procedure, shortened: as §2
PC-3 = test: Growth inhibition of human PC3 cells after 48 hrs by sulforhodamine B assay; type: functional; settings: PC-3, 48 h; procedure, shortened: as §2
IGROV-1 = test: Growth inhibition of human IGROV1 cells after 48 hrs by sulforhodamine B assay; type: functional; settings: IGROV-1, 48 h; procedure, shortened: as §2
LOX IMVI = test: Growth inhibition of human LOXIMVI cells after 48 hrs by sulforhodamine B assay; type: functional; procedure, shortened: as §2
SNB-19 = test: Growth inhibition of human SNB19 cells after 48 hrs by sulforhodamine B assay; type: functional; settings: SNB-19, 48 h; procedure, shortened: as §1
MDA-MB-231 = test: Growth inhibition of human MDA-MB-231 cells after 48 hrs by sulforhodamine B assay; type: functional; settings: MDA-MB-231, 48 h; procedure, shortened: as §2
[1] = Growth inhibition of human […] cells after 48 hrs by sulforhodamine B assay; type: functional; procedure, shortened: as §2
NCI-H23 = test: Growth inhibition of human NCI-H23 cells after 48 hrs by sulforhodamine B assay; type: functional; settings: NCI-H23, 48 h; procedure, shortened: as §2
HL-60(TB) = test: Growth inhibition of human HL-60(TB) cells after 48 hrs by sulforhodamine B assay; type: functional; settings: HL-60, 48 h
Procedure, shortened: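 NCI 60-cell-line screen protocol: cells exposed to compound at five 10-fold dilutions from 10^-4 to 10^-8 M for the last 48 h of a 72 h incubation. Sulforhodamine B protein assay estimated viability/growth. GI50 (50% growth inhibition) derived; where not reached or exceeded, reported as greater or less than the highest or lowest concentration tested.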

K562 = test: Growth inhibition of human K562 cells after 48 hrs by sulforhodamine B assay; type: functional; settings: K562, 48 h; procedure, shortened: as §2
NCI/ADR-RES = test: Growth inhibition of human NCI/ADR-RES cells after 48 hrs by sulforhodamine B assay; type: functional; procedure, shortened: as §2
MOLT-4 = test: Growth inhibition of human MOLT4 cells after 48 hrs by sulforhodamine B assay; type: functional; settings: MOLT-4, 48 h; procedure, shortened: as §2
SK-MEL-5 = test: Growth inhibition of human SK-MEL-5 cells after 48 hrs by sulforhodamine B assay; type: functional; settings: SK-MEL-5, 48 h; procedure, shortened: as §2
UACC-62 = test: Growth inhibition of human UACC62 cells after 48 hrs by sulforhodamine B assay; type: functional; settings: UACC-62, 48 h; procedure, shortened: as §1
OVCAR-4 = test: Growth inhibition of human OVCAR4 cells after 48 hrs by sulforhodamine B assay; type: functional; settings: OVCAR-4, 48 h; procedure, shortened: as §2
COLO 205 = test: Growth inhibition of human COLO205 cells after 48 hrs by sulforhodamine B assay; type: functional; settings: COLO 205, 48 h; procedure, shortened: as §2
UO-31 = test: Growth inhibition of human UO31 cells after 48 hrs by sulforhodamine B assay; type: functional; settings: UO-31, 48 h; procedure, shortened: as §1
SK-MEL-28 = test: Growth inhibition of human SK-MEL-28 cells after 48 hrs by sulforhodamine B assay; type: functional; settings: SK-MEL-28, 48 h; procedure, shortened: as §2
Malme-3M = test: Growth inhibition of human MALME-3M cells after 48 hrs by sulforhodamine B assay; type: functional; procedure, shortened: as §2
SN12C = test: Growth inhibition of human SN12C cells after 48 hrs by sulforhodamine B assay; type: functional; procedure, shortened: as §1
HCT-116 = test: Growth inhibition of human HCT116 cells after 48 hrs by sulforhodamine B assay; type: functional; settings: HCT-116, 48 h; procedure, shortened: as §2
ACHN = test: Growth inhibition of human ACHN cells after 48 hrs by sulforhodamine B assay; type: functional; procedure, shortened: as §2
SW-620 = test: Growth inhibition of human SW620 cells after 48 hrs by sulforhodamine B assay; type: functional; settings: SW-620, 48 h; procedure, shortened: as §1
NCI-H322M = test: Growth inhibition of human NCI-H322M cells after 48 hrs by sulforhodamine B assay; type: functional; procedure, shortened: as §2
SNB-75 = test: Growth inhibition of human SNB75 cells after 48 hrs by sulforhodamine B assay; type: functional; settings: SNB-75, 48 h; procedure, shortened: as §1
HT-29 = test: Growth inhibition of human HT-29 cells after 48 hrs by sulforhodamine B assay; type: functional; settings: HT-29, 48 h; procedure, shortened: as §2
SF-268 = test: Growth inhibition of human SF268 cells after 48 hrs by sulforhodamine B assay; type: functional; settings: SF-268, 48 h; procedure, shortened: as §2

SMILES: CC(=O)C(=CN1CCN(C(=O)c2ccco2)C1=S)C(C)=O
- GI50 (T47D): 3.7 µM
- GI50 (SK-OV-3): 20 µM
- GI50 (EKVX): 11.2 µM
- GI50 (OVCAR-8): 8.2 µM
- GI50 (OVCAR-3): 11.4 µM
- GI50 (U-251): 4.8 µM
- GI50 (HOP-92): 11.7 µM
- GI50 (UACC-257): 2.5 µM
- GI50 (CAKI-1): 5.2 µM
- GI50 (BT-549): 14 µM
- GI50 (SF-295): 21.7 µM
- GI50 (A549): 11.2 µM
- GI50 (HOP-62): 22 µM
- GI50 (MDA-MB-435): 12.6 µM
- GI50 (KM12): 2.8 µM
- IC50 (MT4): 4 µM
- GI50 (TK-10): 4.2 µM
- GI50 (786-0): 5.3 µM
- GI50 (M14): 4 µM
- GI50 (RXF 393): 1.8 µM
- GI50 (HCT-15): 2.2 µM
- GI50 (NCI-H460): 1.5 µM
- GI50 (SR): 2.3 µM
- GI50 (SK-MEL-2): 3.3 µM
- GI50 (PC-3): 4.8 µM
- GI50 (IGROV-1): 3.6 µM
- GI50 (LOX IMVI): 2.1 µM
- GI50 (SNB-19): 30.1 µM
- GI50 (MDA-MB-231): 2.6 µM
- GI50 [1]: 2.7 µM
- GI50 (NCI-H23): 16.4 µM
- GI50 (HL-60(TB)): 5.8 µM
- GI50 (K562): 38.4 µM
- GI50 (NCI/ADR-RES): 23.2 µM
- GI50 (MOLT-4): 8.2 µM
- GI50 (SK-MEL-5): 16.6 µM
- GI50 (UACC-62): 5.5 µM
- GI50 (OVCAR-4): 10.6 µM
- GI50 (COLO 205): 23.4 µM
- GI50 (UO-31): 2.9 µM
- GI50 (SK-MEL-28): 3.9 µM
- GI50 (Malme-3M): 20.7 µM
- GI50 (SN12C): 2.6 µM
- GI50 (HCT-116): 4.1 µM
- GI50 (ACHN): 2.9 µM
- GI50 (SW-620): 14.6 µM
- GI50 (NCI-H322M): 4.7 µM
- GI50 (SNB-75): 9 µM
- GI50 (HT-29): 17.1 µM
- GI50 (SF-268): 2.6 µM
